Results gathered from unrelated publications.
Compare with care: the assays were run in different laboratories.
Target: B2 bradykinin receptor (BDKRB2, Homo sapiens, UniProt P30411)
Residues used in one study (P30411 1-391): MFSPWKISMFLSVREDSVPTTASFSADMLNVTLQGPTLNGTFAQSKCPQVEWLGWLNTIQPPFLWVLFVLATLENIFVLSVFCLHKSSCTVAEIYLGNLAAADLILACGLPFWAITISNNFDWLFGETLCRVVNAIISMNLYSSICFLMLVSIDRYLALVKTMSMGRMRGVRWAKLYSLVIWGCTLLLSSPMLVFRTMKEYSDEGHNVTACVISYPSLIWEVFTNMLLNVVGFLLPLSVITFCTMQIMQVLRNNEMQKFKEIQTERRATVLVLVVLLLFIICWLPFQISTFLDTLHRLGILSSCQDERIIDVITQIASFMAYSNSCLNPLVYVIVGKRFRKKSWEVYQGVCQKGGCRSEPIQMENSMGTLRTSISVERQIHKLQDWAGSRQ

C[C@H](C(=O)N[C@H]1COc2ccccc2[C@@H]1S(C)(=O)=O)c1ccc(F)cc1  inhibition (cell-free assay; 10 µM): 8%
CC(C)N1CCC[C@H]1CNC(=O)c1cn(C2CCCC2)c(=O)c2c1c1ccccc1n2C  inhibition (ligand displacement, radioligand; 10 µM): 11%
c1ccc(C(NCCNC(c2ccccc2)c2ccccc2)c2ccccc2)cc1  inhibition (cell-free assay; 10 µM): 17%
CN(CCN1CCC(OC(=O)Nc2ccccc2-c2ccccc2)CC1)C(=O)c1ccc(CN2CCC(C(N)=O)CC2)cc1  inhibition (ligand displacement, radioligand; 1 µM): -6%
CCN(CC)CCCC[C@H](NC(=O)[C@H](CC(C)C)NC(=O)[C@H](C)NC(=O)[C@H](Cc1ccccc1)NC(=O)c1ccc(C(C)(C)C)cc1)C(=O)N[C@@H](CO)C(=O)OC  inhibition (ligand displacement, radioligand; 10 µM): -7%
COCc1c(-c2cc3cc(C)cc(OC)c3s2)c2c(N)ncnn2c1CN1CCNC(=O)C1  inhibition (ligand displacement, radioligand; 10 µM): 3%
O=C(Nc1cccnn1)N1CCN([C@@H]2CCOc3cc(C(F)(F)F)ccc32)CC1  inhibition (cell-free assay; 20 µM): 10%
COc1ccc(S(=O)(=O)N2CCCCC2)cc1C  inhibition (ligand displacement, radioligand; 10 µM): < 30%
